{"source": "ChEMBL document CHEMBL4014261", "about": "“Design, Synthesis, and Antimicrobial Evaluation of a Novel Bone-Targeting Bisphosphonate-Ciprofloxacin Conjugate for the Treatment of Osteomyelitis Biofilms” (J Med Chem, 2017)", "key": {"Staphylococcus aureus [1]": {"tested_on": "Staphylococcus aureus", "test": "Antibacterial activity against methicillin-sensitive Staphylococcus aureus isolate 1 planktonic cells after 24 hrs by microdilution assay", "assay_type": "functional", "settings": "isolate 1, 24 h", "procedure,_shortened": "(§1)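 Planktonic cells at 1 × 10^5 CFU/mL were exposed to compound, and A580 was read at 0 h and after 24 h at 37 °C with shaking. Controls were medium plus microbes, with 1% (v/v) DMSO where the solvent was used. Relative cell number was calculated against the control. Results were confirmed by subculture in fresh medium (48 h, 37 °C) and plating. Conjugate concentrations were expressed as parent-antibiotic equivalents.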"}, "Staphylococcus aureus [2]": {"tested_on": "Staphylococcus aureus", "test": "Antibacterial activity against methicillin-sensitive Staphylococcus aureus isolate 3 planktonic cells after 24 hrs by microdilution assay", "assay_type": "functional", "settings": "isolate 3, 24 h", "procedure,_shortened": "as §1"}, "Staphylococcus aureus [3]": {"tested_on": "Staphylococcus aureus", "test": "Antibacterial activity against methicillin-sensitive Staphylococcus aureus isolate 6 planktonic cells after 24 hrs by microdilution assay", "assay_type": "functional", "settings": "isolate 6, 24 h", "procedure,_shortened": "as §1"}, "Hydroxyapatite": {"tested_on": "Hydroxyapatite", "test": "Binding affinity to Hydroxyapatite at 1.95 to 250 ug/mL up to 24 hrs by spectroscopic analysis", "procedure,_shortened": "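HA spherules (final 10 mg/mL) in TSB were mixed with compound (final 0.24–250 mg/L). Absorbance at 275 nm was read at 0 h and after 24 h at 37 °C with shaking, and relative compound concentration was derived by comparing the two readings.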"}, "Staphylococcus aureus [4]": {"tested_on": "Staphylococcus aureus", "test": "Antibacterial activity against methicillin-sensitive Staphylococcus aureus ATCC 6538 planktonic cells at pH 5 after 24 hrs by microdilution method", "assay_type": "functional", "settings": "ATCC 6538, 24 h", "procedure,_shortened": "(§2)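 Planktonic ATCC 6538 was tested by microdilution in medium adjusted to pH 5 or pH 7.4 with KOH or HCl, with pH checked by universal indicator. MIC50 was determined at each pH.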"}, "Staphylococcus aureus [5]": {"tested_on": "Staphylococcus aureus", "test": "Ratio of MIC50 for methicillin-sensitive Staphylococcus aureus ATCC 6538 planktonic cells at pH 5 to MIC50 for methicillin-sensitive Staphylococcus aureus ATCC 6538 planktonic cells at pH 7.4", "assay_type": "functional", "procedure,_shortened": "as §2"}, "Staphylococcus aureus [6]": {"tested_on": "Staphylococcus aureus", "test": "Bactericidal activity against methicillin-sensitive Staphylococcus aureus ATCC 6538 planktonic cells assessed as reduction in bacterial growth at 31.25 ug/ml up to 1 hr by time kill assay relative to control", "assay_type": "functional", "parameters": "scale not given: the % may be the effect or the level left", "procedure,_shortened": "(§3)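 Time-kill per CLSI on planktonic cultures, set up as the microdilution assay: 1 × 10^5 CFU/mL, 37 °C with shaking. A580 is read at 0, 1, 2, 4, 8, 16 and 24 h, and growth is expressed relative to untreated medium + microbes control. Concentrations are parent-antibiotic equivalents.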"}, "Staphylococcus aureus [7]": {"tested_on": "Staphylococcus aureus", "test": "Bactericidal activity against methicillin-resistant Staphylococcus aureus MR4-CIPS planktonic cells assessed as reduction in bacterial growth at 7.8 ug/ml after 2 hrs by time kill assay", "assay_type": "functional", "procedure,_shortened": "as §3"}, "Staphylococcus aureus [8]": {"tested_on": "Staphylococcus aureus", "test": "Bactericidal activity against methicillin-resistant Staphylococcus aureus MR4-CIPS planktonic cells assessed as reduction in bacterial growth at 7.8 ug/ml after 24 hrs by time kill assay relative to control", "assay_type": "functional", "parameters": "scale not given: the % may be the effect or the level left", "procedure,_shortened": "as §3"}, "Pseudomonas aeruginosa": {"tested_on": "Pseudomonas aeruginosa", "test": "Bactericidal activity against Pseudomonas aeruginosa ATCC 15442 biofilm using polystyrene as substrate assessed as reduction in colony forming units at 0.24 to 125 ug/ml after 24 hrs", "assay_type": "functional", "procedure,_shortened": "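Biofilms were started from a 1 McFarland suspension, allowed to adhere 4 h at 37 °C on HA discs or polystyrene well bottoms, then rinsed. They were exposed 24 h at 37 °C to TSB containing 0.24–125 mg/L compound. Cells were detached in 0.5% saponin by 1 min vortexing, serially diluted and plated on Columbia (S. aureus) or MacConkey (P. aeruginosa) agar, 37 °C, 24 h. Read-out was mean CFU/mm² ± SEM; HA area was measured by X-ray tomography.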"}, "Staphylococcus aureus [9]": {"tested_on": "Staphylococcus aureus", "test": "Antibiofilm activity against Staphylococcus aureus ATCC 6538 assessed as reduction in bacterial adherence to HA at 15.6 to 250 ug/ml pretreated with HA for 24 hrs followed by organism inoculation measured after 24 hrs", "assay_type": "functional", "procedure,_shortened": "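HA spherules (final 10 mg/mL) in TSB were preincubated 24 h at 37 °C with shaking with compound (final 0.12–250 mg/L), then pelleted and the supernatant discarded. They were inoculated with 1 mL S. aureus at 10^5 CFU/mL. A580 was read at 0 and 24 h (37 °C, shaking) against controls without spherules and spherules without compound; spherules were also plated for CFU.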"}, "Staphylococcus aureus [10]": {"tested_on": "Staphylococcus aureus", "test": "Antibiofilm activity against Staphylococcus aureus ATCC 6538 assessed as CFU counts at 1 ug/mL pretreated with HA for 24 hrs followed by organism inoculation measured after 24 hrs (reference value: 4.5 x 10^10CFU)", "assay_type": "functional", "procedure,_shortened": "(§4)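 HA discs were soaked 24 h at 37 °C in 2 mL compound solution, with DMSO or phosphate-buffer controls, then rinsed 3× with sterile water. Discs were inoculated with 2 mL of 0.5 McFarland S. aureus ATCC 6538 for biofilm formation. Biofilm CFU were counted after 24 h growth.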"}, "Staphylococcus aureus [11]": {"tested_on": "Staphylococcus aureus", "test": "Antibiofilm activity against Staphylococcus aureus ATCC 6538 assessed as CFU counts at 10 ug/mL pretreated with HA for 24 hrs followed by organism inoculation measured after 24 hrs (reference value: 4.5 x 10^10CFU)", "assay_type": "functional", "procedure,_shortened": "as §4"}, "Staphylococcus aureus [12]": {"tested_on": "Staphylococcus aureus", "test": "Antibiofilm activity against Staphylococcus aureus ATCC 6538 assessed as CFU counts at 100 ug/mL pretreated with HA for 24 hrs followed by organism inoculation measured after 24 hrs (reference value: 4.5 x 10^10CFU)", "assay_type": "functional", "procedure,_shortened": "as §4"}, "Staphylococcus aureus [13]": {"tested_on": "Staphylococcus aureus", "test": "Antibiofilm activity against Staphylococcus aureus ATCC 6538 assessed as CFU counts at 200 ug/mL pretreated with HA for 24 hrs followed by organism inoculation measured after 24 hrs (reference value: 4.5 x 10^10CFU)", "assay_type": "functional"}, "Staphylococcus aureus [14]": {"tested_on": "Staphylococcus aureus", "test": "Antibiofilm activity against Staphylococcus aureus ATCC 6538 assessed as CFU counts at 400 ug/mL pretreated with HA for 24 hrs followed by organism inoculation measured after 24 hrs (reference value: 4.5 x 10^10CFU)", "assay_type": "functional"}, "Staphylococcus aureus [15]": {"tested_on": "Staphylococcus aureus", "test": "Potency index, ratio of ciprofloxacin bactericidal concentration to compound bactericidal concentration for Staphylococcus aureus ATCC 6538", "assay_type": "functional"}, "[16]": {"tested_on": "Aggregatibacter actinomycetemcomitans", "test": "Antibiofilm activity against Aggregatibacter actinomycetemcomitans D7S-5 using hydroxyapatite as substrate at >15 ug/mL after 24 hrs", "assay_type": "functional"}, "[17]": {"tested_on": "Aggregatibacter actinomycetemcomitans", "test": "Antibiofilm activity against Aggregatibacter actinomycetemcomitans infected in jawbone peri-implant osteomyelitis Sprague-Dawley rat model assessed as reduction in bacterial count in bone at 10 mg/kg, ip single dose measured after 1 week post pharmacotherapy", "assay_type": "functional", "parameters": "scale not given: the % may be the effect or the level left", "procedure,_shortened": "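Rats carried two titanium implants each, preinoculated with A. actinomycetemcomitans D7S-1 biofilm (10^9 CFU), placed bilaterally in palatal bone. One week after surgery, randomized groups received i.p. doses in sterile saline; the negative control was endotoxin-free saline. One week after treatment, 1 cm² peri-implant tissue and bone were homogenized in 0.5% saponin, serially diluted 10-fold and spread-plated on modified TSB (37 °C, 5% CO2, 48 h). Read-out was CFU/g and mean log10 reduction; analysts were blinded.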"}, "Staphylococcus aureus [18]": {"tested_on": "Staphylococcus aureus", "test": "Bactericidal activity against methicillin-susceptible Staphylococcus aureus ATCC 6538 planktonic cells assessed as reduction in bacterial growth at 15.6 ug/ml after 2 hrs by time kill assay"}, "Staphylococcus aureus [19]": {"tested_on": "Staphylococcus aureus", "test": "Bactericidal activity against methicillin-susceptible Staphylococcus aureus ATCC 6538 planktonic cells assessed as reduction in bacterial growth at 15.6 ug/ml after 24 hrs by time kill assay", "parameters": "scale not given: the % may be the effect or the level left"}}, "note": "The source made the active and inactive calls. The calls are words filed in the database; no cut-off is given here.", "data": [{"smiles": "O=C(O)c1cn(C2CC2)c2cc(N3CCN(C(=O)Oc4ccc(CC(P(=O)(O)O)P(=O)(O)O)cc4)CC3)c(F)cc2c1=O", "values": [{"measurement": "MIC", "setting": "Staphylococcus aureus [1]", "result": 3.9, "unit": "µg/mL"}, {"measurement": "MIC", "setting": "Staphylococcus aureus [2]", "result": 0.49, "unit": "µg/mL"}, {"measurement": "MIC", "setting": "Staphylococcus aureus [3]", "result": 7.8, "unit": "µg/mL"}, {"measurement": "Activity", "setting": "Hydroxyapatite", "result": "Active"}, {"measurement": "MIC50", "setting": "Staphylococcus aureus [4]", "result": 7.81, "unit": "µg/mL"}, {"measurement": "MIC90", "setting": "Staphylococcus aureus [4]", "result": 31.2, "unit": "µg/mL"}, {"measurement": "Ratio", "setting": "Staphylococcus aureus [5]", "result": 0.5}, {"measurement": "Activity", "setting": "Staphylococcus aureus [6]", "result": 100, "unit": "%"}, {"measurement": "Activity", "setting": "Staphylococcus aureus [7]", "result": "Active"}, {"measurement": "Activity", "setting": "Staphylococcus aureus [8]", "result": 50, "unit": "%"}, {"measurement": "Activity", "setting": "Pseudomonas aeruginosa", "result": "inactive"}, {"measurement": "Activity", "setting": "Staphylococcus aureus [9]", "result": "Active"}, {"measurement": "Activity", "setting": "Staphylococcus aureus [10]", "result": 7.1, "unit": "×10¹⁰ CFU"}, {"measurement": "Activity", "setting": "Staphylococcus aureus [11]", "result": "Active"}, {"measurement": "Activity", "setting": "Staphylococcus aureus [12]", "result": "Active"}, {"measurement": "Activity", "setting": "Staphylococcus aureus [13]", "result": "Active"}, {"measurement": "Activity", "setting": "Staphylococcus aureus [14]", "result": "Active"}, {"measurement": "Ratio", "setting": "Staphylococcus aureus [15]", "result": 20}, {"measurement": "Activity", "setting": "[16]", "result": "Active"}, {"measurement": "Activity", "setting": "[17]", "result": 99, "unit": "%"}, {"measurement": "Activity", "setting": "Staphylococcus aureus [18]", "result": "Active"}, {"measurement": "Activity", "setting": "Staphylococcus aureus [19]", "result": 50, "unit": "%"}]}]}
